Drawing on ChEMBL document CHEMBL1158567, “Azetidinone-isothiazolidinones: stereoselective synthesis and antibacterial evaluation of new monocyclic beta-lactams” (2010), this text covers MIC for 14 compounds.

What all share (assay type): functional
One assay deals with Streptococcus pneumoniae. Kind of assay: Antibacterial activity against Streptococcus pneumoniae ATCC 6305 after overnight incubation by broth microdilution method. An outline of the steps: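 Broth microdilution MIC in cation-adjusted Mueller–Hinton broth supplemented with 5% horse serum. The inoculum was overnight agar colonies suspended in sterile saline to 0.5 McFarland turbidity. The screen cut-off was […]. Testing conditions were pH 7.4.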
A general note: Broth dilution looks for growth in wells or tubes with falling amounts of substance.

The test system of the next assay is Staphylococcus aureus. Kind of assay: Antibacterial activity against Staphylococcus aureus ATCC 29213 after overnight incubation by broth microdilution method. A digest of the protocol: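 MIC from a broth microdilution screen in cation-adjusted Mueller–Hinton broth against the ATCC reference strain. The inoculum was colonies from overnight agar culture suspended in sterile saline to a 0.5 McFarland turbidity. The top concentration tested was […]. Testing conditions were pH 7.4.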

The subject of the next assay is Enterococcus faecalis. The experiment in a line: Antibacterial activity against Enterococcus faecalis ATCC 29212 after overnight incubation by broth microdilution method. A digest of the protocol:
(§1)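 MIC from a broth microdilution screen against ATCC reference strains, run in cation-adjusted Mueller–Hinton broth. Inocula were made from overnight agar cultures: colonies were suspended in sterile saline to a turbidity equal to a 0.5 McFarland standard. The screen's upper cut-off was […]. Testing conditions were pH 7.4.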

In a further assay the test system is Haemophilus influenzae. The experiment in a line: Antibacterial activity against Haemophilus influenzae ATCC 49247 after overnight incubation by broth microdilution method. A digest of the protocol:
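Broth microdilution MIC run in Haemophilus Test Medium (HTM). The inoculum was overnight agar colonies suspended in sterile saline to 0.5 McFarland turbidity. The upper cut-off was […]. Testing conditions were pH 7.4.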

The subject of another assay is Escherichia coli. The experiment in a line: Antibacterial activity against Escherichia coli ATCC 25922 after overnight incubation by broth microdilution method. An outline of the steps:
as §1

The next assay relates to Moraxella catarrhalis. Kind of assay: Antibacterial activity against Moraxella catarrhalis ATCC 23246 after overnight incubation by broth microdilution method. An outline of the steps:
as §1

Values after ≈ are worked out from the molar mass of the structure shown. Some results are limits rather than exact numbers.

As for `CC1(C)SN(Cc2ccccc2)C(=O)[C@@H]1N1C(=O)[C@@H](N2C(=O)c3ccccc3C2=O)[C@@H]1Cl`, the MIC in the assay with Streptococcus pneumoniae is 64 µg/mL (≈ 136 µM); against Staphylococcus aureus it was 128 µg/mL (≈ 272 µM); in the assay with Enterococcus faecalis, 64 µg/mL (≈ 136 µM); against Haemophilus influenzae it was greater than 128 µg/mL; against Escherichia coli, greater than 128 µg/mL; against Moraxella catarrhalis it was 16 µg/mL (≈ 34 µM).
`CC1(C)SN([C@H](C(=O)O)c2ccccc2)C(=O)[C@@H]1N1C(=O)[C@@H](N2C(=O)c3ccccc3C2=O)[C@@H]1Cl` returned an MIC in the assay with Moraxella catarrhalis greater than 128 µg/mL.
On the same count and under the same terms, the figure for `C[C@H](NC(=O)[C@@H]1N2C(=O)[C@@H](N3C(=O)c4ccccc4C3=O)[C@H]2SC1(C)C)C(=O)OCc1ccccc1` is greater than 128 µg/mL; for `CC1(C)S[C@@H]2[C@H](N3C(=O)c4ccccc4C3=O)C(=O)N2[C@H]1C(=O)N[C@H](C(=O)OCc1ccccc1)c1ccccc1` it is greater than 128 µg/mL; for `CC1(C)S[C@@H]2[C@H](N3C(=O)c4ccccc4C3=O)C(=O)N2[C@H]1C(=O)NCC(=O)OCc1ccccc1` it is 64 µg/mL (≈ 130 µM).
Take `CC1(C)SN([C@H](C(=O)OCc2ccccc2)c2ccccc2)C(=O)[C@@H]1N1C(=O)[C@@H](N2C(=O)c3ccccc3C2=O)[C@@H]1Cl`: the MIC with Streptococcus pneumoniae is 8 µg/mL (≈ 13.2 µM); with Staphylococcus aureus, 32 µg/mL (≈ 53 µM); against Enterococcus faecalis it was 16 µg/mL (≈ 26.5 µM); with Haemophilus influenzae, greater than 128 µg/mL; with Escherichia coli, greater than 128 µg/mL; in the assay with Moraxella catarrhalis it was 64 µg/mL (≈ 106 µM).
For the compound `C[C@@H](C(=O)O)N1SC(C)(C)[C@@H](N2C(=O)[C@@H](N3C(=O)c4ccccc4C3=O)[C@@H]2Cl)C1=O`, the MIC against Enterococcus faecalis is greater than 128 µg/mL.
For the compound `CC1(C)S[C@@H]2[C@H](NC(=O)[C@H](N)c3ccc(O)cc3)C(=O)N2[C@H]1C(=O)O` [AMOXICILLIN], the MIC with Streptococcus pneumoniae amounted to 4 µg/mL (≈ 10.9 µM); in the assay on Staphylococcus aureus it was 1 µg/mL (≈ 2.74 µM); against Enterococcus faecalis, 4 µg/mL (≈ 10.9 µM); against Haemophilus influenzae, 0.015 µg/mL (≈ 0.041 µM); in the assay on Escherichia coli, 0.5 µg/mL (≈ 1.37 µM); in the assay on Moraxella catarrhalis, 0.5 µg/mL (≈ 1.37 µM).
In turn, `CC(C)N1SC(C)(C)[C@@H](N2C(=O)[C@@H](N3C(=O)c4ccccc4C3=O)[C@@H]2Cl)C1=O` displayed an MIC against Moraxella catarrhalis of 64 µg/mL (≈ 152 µM).
With `C[C@@H](C(=O)OCc1ccccc1)N1SC(C)(C)[C@@H](N2C(=O)[C@@H](N3C(=O)c4ccccc4C3=O)[C@@H]2Cl)C1=O`, the MIC with Streptococcus pneumoniae is 64 µg/mL (≈ 118 µM); in the assay on Staphylococcus aureus, 64 µg/mL (≈ 118 µM); with Enterococcus faecalis, 64 µg/mL (≈ 118 µM); with Haemophilus influenzae it was greater than 128 µg/mL; against Escherichia coli, greater than 128 µg/mL; in the assay with Moraxella catarrhalis, 32 µg/mL (≈ 59 µM).
In the case of `CC(C)NC(=O)[C@@H]1N2C(=O)[C@@H](N3C(=O)c4ccccc4C3=O)[C@H]2SC1(C)C`, the MIC against Moraxella catarrhalis was greater than 128 µg/mL.
Compound `CC1(C)S[C@@H]2[C@H](N3C(=O)c4ccccc4C3=O)C(=O)N2[C@H]1C(=O)NCc1ccccc1` showed an MIC in the assay on Moraxella catarrhalis of 64 µg/mL (≈ 147 µM).
On to `CC1(C)SN(CC(=O)OCc2ccccc2)C(=O)[C@@H]1N1C(=O)[C@@H](N2C(=O)c3ccccc3C2=O)[C@@H]1Cl`, for which the MIC against Streptococcus pneumoniae was 64 µg/mL (≈ 121 µM); with Staphylococcus aureus it was 64 µg/mL (≈ 121 µM); against Enterococcus faecalis it was 32 µg/mL (≈ 60.6 µM); with Haemophilus influenzae, greater than 128 µg/mL; against Escherichia coli, greater than 128 µg/mL; in the assay with Moraxella catarrhalis, 32 µg/mL (≈ 60.6 µM).
`CC1(C)SN(CC(=O)O)C(=O)[C@@H]1N1C(=O)[C@@H](N2C(=O)c3ccccc3C2=O)[C@@H]1Cl` yielded an MIC in the assay on Enterococcus faecalis greater than 128 µg/mL.
